≈ marks a conversion by molar mass, not a printed value.

The MIC80 is an inhibitory concentration at the 80% level, which refers to growth in some studies and to a panel of isolates in others. A high value points to lower susceptibility.

Common to all, as to assay type: functional
In one test the test system is Trichophyton rubrum. Nature of the test: Antifungal activity against Trichophyton rubrum after 7 days by serial dilution method. Particulars: 168 h. Put shortly:
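Dermatophyte MIC by NCCLS-based serial dilution in 96-well plates, in RPMI 1640 buffered with 0.165 M MOPS. Compounds were dissolved in DMSO and diluted in growth medium. Incubation was at 28 °C. Strain was ATCC or clinical isolate. MIC80 is the lowest concentration reducing turbidity to […] of growth control.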

Another test has as its system Cryptococcus neoformans. Nature of the test: Antifungal activity against Cryptococcus neoformans after 72 hrs by serial dilution method. The gist of the method: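 Yeast MIC by NCCLS serial microdilution in RPMI 1640 with 0.165 M MOPS, using an ATCC strain or clinical isolate. Test agents came from DMSO stocks diluted in medium. Incubation was at 35 °C with the read at 72 h. MIC80 is the lowest concentration at which turbidity was […] of drug-free control growth.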

In a further test the test system is Candida albicans. Nature of the test: Antifungal activity against Candida albicans after 24 hrs by serial dilution method. The gist of the method:
(§1)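 Broth microdilution MIC per NCCLS recommendations in 96-well plates, using RPMI 1640 buffered with 0.165 M MOPS. Strains were ATCC or clinical isolates. Compounds were dissolved in DMSO and serially diluted in medium. Yeasts were incubated at 35 °C and growth was read at 24 h. MIC80 is the lowest concentration giving […] of control growth (turbidity).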

The subject of another test is Kluyveromyces marxianus. The test is described as follows: Antifungal activity against Candida kefyr after 24 hrs by serial dilution method. Put shortly:
as §1

The test system of the next test is Candida parapsilosis. Nature of the test: Antifungal activity against Candida parapsilosis after 24 hrs by serial dilution method. Particulars: Lodderomyces parapsilosis. The gist of the method: as §1
The next test has as its system Aspergillus fumigatus. Nature of the test: Antifungal activity against Aspergillus fumigatus after 7 days by serial dilution method. The settings on record: 168 h. Put shortly: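 Mould susceptibility by NCCLS serial dilution in 96-well plates, using MOPS-buffered (0.165 M) RPMI 1640 medium. Compounds were dissolved in DMSO and serially diluted in medium. Isolates were from ATCC or clinical sources. The endpoint MIC80 is the lowest concentration giving turbidity […] of control growth.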

The test system of a further test is Candida tropicalis. The test is described as follows: Antifungal activity against Candida tropicalis after 24 hrs by serial dilution method. The gist of the method:
as §1

With `CN(CC(O)(Cn1cncn1)c1ccc(F)cc1F)C1CCN(Cc2ccc(Cl)c(Cl)c2)CC1` (stereo not given), the MIC80 was determined as 0.25 mg/L (≈ 0.49 µM) with Trichophyton rubrum; 0.25 mg/L (≈ 0.49 µM) against Cryptococcus neoformans; 0.0625 mg/L (≈ 0.122 µM) against Candida albicans; 0.25 mg/L (≈ 0.49 µM) against Kluyveromyces marxianus; 0.0625 mg/L (≈ 0.122 µM) against Candida parapsilosis; 4 mg/L (≈ 7.84 µM) in the test with Aspergillus fumigatus. The compound further returned an MIC80 against Candida tropicalis of 0.0625 mg/L (≈ 0.122 µM).

Regarding `CN(CC(O)(Cn1cncn1)c1ccc(F)cc1F)C1CCN(Cc2ccccc2)CC1` (stereo not given), the MIC80 against Trichophyton rubrum worked out at 1 mg/L (≈ 2.26 µM); with Cryptococcus neoformans, 1 mg/L (≈ 2.26 µM); against Candida albicans it was 0.25 mg/L (≈ 0.566 µM); in the test on Kluyveromyces marxianus, 1 mg/L (≈ 2.26 µM); in the test on Candida parapsilosis it was 0.25 mg/L (≈ 0.566 µM); in the test with Aspergillus fumigatus it was 64 mg/L (≈ 145 µM). In addition, in the test with Candida tropicalis, the MIC80 was found to be 1 mg/L (≈ 2.26 µM).

Turning to `CN(CC(O)(Cn1cncn1)c1ccc(F)cc1F)C1CCN(Cc2ccc([N+](=O)[O-])cc2)CC1` (stereo not given), the MIC80 against Trichophyton rubrum amounted to 0.25 mg/L (≈ 0.514 µM); against Cryptococcus neoformans, 0.25 mg/L (≈ 0.514 µM); against Candida albicans it was 0.0625 mg/L (≈ 0.128 µM); with Kluyveromyces marxianus it was 1 mg/L (≈ 2.06 µM); against Candida parapsilosis, 0.0625 mg/L (≈ 0.128 µM); against Aspergillus fumigatus, 4 mg/L (≈ 8.22 µM). Moreover, the MIC80 with Candida tropicalis turned out to be 0.25 mg/L (≈ 0.514 µM).

`CN(CC(O)(Cn1cncn1)c1ccc(F)cc1F)C1CCN(Cc2ccc(Br)cc2)CC1` (stereo not given): the MIC80 with Trichophyton rubrum stood at 0.25 mg/L (≈ 0.48 µM); in the test on Cryptococcus neoformans it was 0.25 mg/L (≈ 0.48 µM); against Candida albicans, 0.0625 mg/L (≈ 0.12 µM); in the test with Kluyveromyces marxianus, 1 mg/L (≈ 1.92 µM); in the test on Candida parapsilosis it was 0.0625 mg/L (≈ 0.12 µM); in the test with Aspergillus fumigatus, 4 mg/L (≈ 7.69 µM). For the same compound, the MIC80 against Candida tropicalis was determined as 0.25 mg/L (≈ 0.48 µM).

As to `CN(CC(O)(Cn1cncn1)c1ccc(F)cc1F)C1CCN(Cc2ccccc2Cl)CC1` (stereo not given), the MIC80 with Trichophyton rubrum turned out to be 1 mg/L (≈ 2.1 µM); against Cryptococcus neoformans, 0.25 mg/L (≈ 0.525 µM); in the test on Candida albicans, 0.25 mg/L (≈ 0.525 µM); in the test with Kluyveromyces marxianus, 1 mg/L (≈ 2.1 µM); against Candida parapsilosis, 0.0625 mg/L (≈ 0.131 µM); in the test with Aspergillus fumigatus it was 4 mg/L (≈ 8.4 µM). Besides, the MIC80 against Candida tropicalis amounted to 0.25 mg/L (≈ 0.525 µM).

Turning to `CN(CC(O)(Cn1cncn1)c1ccc(F)cc1F)C1CCN(Cc2ccc(Cl)cc2Cl)CC1` (stereo not given), the MIC80 against Trichophyton rubrum was found to be 0.25 mg/L (≈ 0.49 µM); against Cryptococcus neoformans it was 0.25 mg/L (≈ 0.49 µM); with Candida albicans, 0.0625 mg/L (≈ 0.122 µM); against Kluyveromyces marxianus it was 0.25 mg/L (≈ 0.49 µM); in the test on Candida parapsilosis, 0.0625 mg/L (≈ 0.122 µM); against Aspergillus fumigatus, 4 mg/L (≈ 7.84 µM). In addition, the MIC80 against Candida tropicalis was 0.0625 mg/L (≈ 0.122 µM).

As for `CN(CC(O)(Cn1cncn1)c1ccc(F)cc1F)C1CCN(Cc2cccc(Cl)c2)CC1` (stereo not given), the MIC80 with Trichophyton rubrum came to 0.25 mg/L (≈ 0.525 µM); against Cryptococcus neoformans it was 0.0625 mg/L (≈ 0.131 µM); against Candida albicans, 0.0625 mg/L (≈ 0.131 µM); in the test on Kluyveromyces marxianus, 1 mg/L (≈ 2.1 µM); against Candida parapsilosis, 0.0625 mg/L (≈ 0.131 µM); in the test with Aspergillus fumigatus it was 1 mg/L (≈ 2.1 µM). In the test with Candida tropicalis, this compound showed an MIC80 of 0.25 mg/L (≈ 0.525 µM).

As to `CN(CC(O)(Cn1cncn1)c1ccc(F)cc1F)C1CCN(Cc2ccc(C#N)cc2)CC1` (stereo not given), the MIC80 in the test on Trichophyton rubrum came out at 0.0625 mg/L (≈ 0.134 µM); against Cryptococcus neoformans, 0.0625 mg/L (≈ 0.134 µM); with Candida albicans it was 0.0625 mg/L (≈ 0.134 µM); in the test on Kluyveromyces marxianus it was 0.0625 mg/L (≈ 0.134 µM); in the test with Candida parapsilosis it was 0.25 mg/L (≈ 0.536 µM); in the test with Aspergillus fumigatus it was 1 mg/L (≈ 2.14 µM). Moreover, the MIC80 with Candida tropicalis worked out at 0.25 mg/L (≈ 0.536 µM).

For the compound `CN(CC(O)(Cn1cncn1)c1ccc(F)cc1F)C1CCN(Cc2cccc(Br)c2)CC1` (stereo not given), the MIC80 was 0.25 mg/L (≈ 0.48 µM) in the test with Trichophyton rubrum; 0.25 mg/L (≈ 0.48 µM) in the test on Cryptococcus neoformans; 0.0625 mg/L (≈ 0.12 µM) with Candida albicans; 0.25 mg/L (≈ 0.48 µM) against Kluyveromyces marxianus; 0.0625 mg/L (≈ 0.12 µM) against Candida parapsilosis; 1 mg/L (≈ 1.92 µM) in the test on Aspergillus fumigatus. The compound also returned an MIC80 against Candida tropicalis of 0.0625 mg/L (≈ 0.12 µM).

Turning to `CN(CC(O)(Cn1cncn1)c1ccc(F)cc1F)C1CCN(Cc2ccccc2F)CC1` (stereo not given), the MIC80 against Trichophyton rubrum was 1 mg/L (≈ 2.18 µM); in the test with Cryptococcus neoformans, 0.25 mg/L (≈ 0.544 µM); against Candida albicans it was 0.25 mg/L (≈ 0.544 µM); against Kluyveromyces marxianus it was 0.25 mg/L (≈ 0.544 µM); in the test on Candida parapsilosis it was 0.25 mg/L (≈ 0.544 µM); with Aspergillus fumigatus it was 16 mg/L (≈ 34.8 µM). Also, the MIC80 against Candida tropicalis came to 0.25 mg/L (≈ 0.544 µM).

As to `CN(CC(O)(Cn1cncn1)c1ccc(F)cc1F)C1CCN(Cc2ccc(F)cc2)CC1` (stereo not given), the MIC80 in the test with Trichophyton rubrum was 1 mg/L (≈ 2.18 µM); in the test with Cryptococcus neoformans it was 0.25 mg/L (≈ 0.544 µM); against Candida albicans it was 0.25 mg/L (≈ 0.544 µM); against Kluyveromyces marxianus, 0.25 mg/L (≈ 0.544 µM); against Candida parapsilosis, 0.25 mg/L (≈ 0.544 µM); in the test with Aspergillus fumigatus it was 16 mg/L (≈ 34.8 µM). Besides, in the test with Candida tropicalis, the MIC80 was 0.25 mg/L (≈ 0.544 µM).

For `COc1cccc(CN2CCC(N(C)CC(O)(Cn3cncn3)c3ccc(F)cc3F)CC2)c1` (stereo not given), the MIC80 against Trichophyton rubrum was found to be 1 mg/L (≈ 2.12 µM); in the test with Cryptococcus neoformans, 0.25 mg/L (≈ 0.53 µM); in the test on Candida albicans, 0.25 mg/L (≈ 0.53 µM); with Kluyveromyces marxianus, 0.25 mg/L (≈ 0.53 µM); in the test with Candida parapsilosis, 0.25 mg/L (≈ 0.53 µM); in the test with Aspergillus fumigatus, 64 mg/L (≈ 136 µM). The compound further displayed an MIC80 in the test on Candida tropicalis of 0.25 mg/L (≈ 0.53 µM).

`Cc1ccccc1CN1CCC(N(C)CC(O)(Cn2cncn2)c2ccc(F)cc2F)CC1` (stereo not given): the MIC80 against Trichophyton rubrum was determined as 1 mg/L (≈ 2.2 µM); with Cryptococcus neoformans, 0.25 mg/L (≈ 0.549 µM); with Candida albicans, 0.0625 mg/L (≈ 0.137 µM); against Kluyveromyces marxianus it was 0.25 mg/L (≈ 0.549 µM); against Candida parapsilosis, 0.25 mg/L (≈ 0.549 µM); against Aspergillus fumigatus, 64 mg/L (≈ 140 µM). The compound further gave an MIC80 in the test on Candida tropicalis of 0.25 mg/L (≈ 0.549 µM).

As to `CC(C)c1ccc(CN2CCC(N(C)CC(O)(Cn3cncn3)c3ccc(F)cc3F)CC2)cc1` (stereo not given), the MIC80 against Trichophyton rubrum was found to be 0.25 mg/L (≈ 0.517 µM); in the test with Cryptococcus neoformans it was 0.25 mg/L (≈ 0.517 µM); in the test with Candida albicans, 0.0156 mg/L (≈ 0.0323 µM); with Kluyveromyces marxianus, 0.25 mg/L (≈ 0.517 µM); against Candida parapsilosis it was 0.25 mg/L (≈ 0.517 µM); against Aspergillus fumigatus, 16 mg/L (≈ 33.1 µM). The compound further showed an MIC80 against Candida tropicalis of 0.25 mg/L (≈ 0.517 µM).

Turning to `OC(Cn1cncn1)(Cn1cncn1)c1ccc(F)cc1F` [FLUCONAZOLE], the MIC80 in the test with Trichophyton rubrum was 1 mg/L (≈ 3.27 µM); against Cryptococcus neoformans, 0.0625 mg/L (≈ 0.204 µM); in the test with Candida albicans, 0.25 mg/L (≈ 0.816 µM); against Kluyveromyces marxianus, 1 mg/L (≈ 3.27 µM); in the test on Candida parapsilosis, 0.25 mg/L (≈ 0.816 µM); in the test on Aspergillus fumigatus, > 64 mg/L. The same compound showed an MIC80 in the test on Candida tropicalis of 1 mg/L (≈ 3.27 µM).

(Values after ChEMBL document CHEMBL1629503, “Novel conformationally restricted triazole derivatives with potent antifungal activity” (2010).)
